Source: ChEMBL document CHEMBL1275434, “In vitro evaluation of CBR-2092, a novel rifamycin-quinolone hybrid antibiotic: studies of the mode of action in Staphylococcus aureus” (Antimicrob Agents Chemother, 2008)
Converted amounts (≈) assume the structure as drawn. The source made the active and inactive calls. The rule behind the calls is not given here.

Columns and labels:
Staphylococcus aureus [1] = assay: Antimicrobial activity against Staphylococcus aureus CB370 harboring rifampin-resistant rpoB H481Y mutant gene by broth microdilution method; assay type: functional
Summary of the method: (§1)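 CLSI broth microdilution MIC in cation-adjusted Mueller-Hinton (MHII) broth supplemented with 0.002% (vol/vol) polysorbate 80, included to limit compound loss to plastic surfaces.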

Staphylococcus aureus [2] = assay: Antimicrobial activity against Staphylococcus aureus CB809 harboring rpoB H481Y and parC S80F mutant genes by broth microdilution method
[3] = system: DNA gyrase subunit A (Staphylococcus aureus), P20831 [S84L]; assay: Activity at Staphylococcus aureus wild-type GyrA S84L mutant
Staphylococcus aureus [4] = assay: Activity at Staphylococcus aureus wild-type DNA topoisomerase 4 subunit ParC
Summary of the method: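 Recombinant S. aureus topoisomerase IV (wild-type ParC with ParE; specific activity 25 to 30 U per μg). Stopped with SDS/proteinase K. Linear DNA quantified on gel; CC50 is the mean of two or more assays.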

Staphylococcus aureus [5] = assay: Activity at Staphylococcus aureus DNA topoisomerase 4 subunit ParC S80F mutant
Staphylococcus aureus [6] = assay: Antimicrobial activity against Staphylococcus aureus CB811 harboring quinolone-resistant gyrA S84L mutant gene by broth microdilution method; assay type: functional; summary of the method: as §1
Staphylococcus aureus [7] = assay: Antimicrobial activity against Staphylococcus aureus CB815 harboring rpoB H481Y, gyrA S84L and parC S80F mutant genes by broth microdilution method
Staphylococcus aureus [8] = assay: Antimicrobial activity against Staphylococcus aureus CB814 harboring fluoroquinolone-resistant gyrA S84L and parC S80F mutant genes by broth microdilution method; assay type: functional; summary of the method: as §1
Staphylococcus aureus [9] = assay: Antimicrobial activity against Staphylococcus aureus CB812 harboring rpo B H481Y and gyrA S84L mutant genes by broth microdilution method; assay type: functional; summary of the method: as §1
Staphylococcus aureus [10] = assay: Antimicrobial activity against Staphylococcus aureus CB190 by broth microdilution method; assay type: functional
Staphylococcus aureus [11] = assay: Antimicrobial activity against Staphylococcus aureus CB808 harboring quinolone-resistant parC S80F mutant gene by broth microdilution method; assay type: functional; summary of the method: as §1
Staphylococcus aureus [12] = assay: Activity at Staphylococcus aureus wild-type GyrA
Summary of the method: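 Recombinant S. aureus gyrase (wild-type GyrA with His-tagged GyrB; 250 U per μg). SDS/proteinase K stop. Gel quantitation of linear cleavage product gave CC50, the mean of two or more assays.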

Staphylococcus aureus [13] = assay: Antimicrobial activity against Staphylococcus aureus CB1952 harboring rpoB S486L, gyrA […], gyrA E88Q, gyrA G532S, parC S80F, parC E84L mutant genes selected after CBR-2092 exposure for 21 days; assay type: functional; conditions: CB1952, 504 h
Staphylococcus aureus [14] = assay: Antimicrobial activity against Staphylococcus aureus CB370 harboring rpoB H481Y mutant gene; assay type: functional
Staphylococcus aureus [15] = assay: Antimicrobial activity against Staphylococcus aureus CB1947 harboring rpoB H481Y, gyrA S84L, E697 deficient gyrA, parC G167V mutant genes selected after CBR-2092 exposure for 20 days; conditions: CB1947, 480 h
Staphylococcus aureus [16] = assay: Antimicrobial activity against Staphylococcus aureus CB815 harboring rpoB H481Y, gyrA […] and parC S80F mutant genes; assay type: functional
Staphylococcus aureus [17] = assay: Antimicrobial activity against Staphylococcus aureus CB1954 harboring rpoB H481Y, gyrA S84L, K809 deficient gyrA, parC S80F, parC A523D mutant genes selected after CBR-2092 exposure for 7 days; assay type: functional; conditions: CB1954, 168 h; summary of the method: as §1
Staphylococcus aureus [18] = assay: Antimicrobial activity against Staphylococcus aureus CB1953 harboring rpoB H481Y, gyrA S84L, gyrA V598I, parC S80F, parC R570H mutant genes selected after CBR-2092 exposure for 7 days; assay type: functional; conditions: CB1953, 168 h
Staphylococcus aureus [19] = assay: Antimicrobial activity against Staphylococcus aureus CB814 harboring […] and parC S80F mutant genes; assay type: functional
Staphylococcus aureus [20] = assay: Antimicrobial activity against Staphylococcus aureus CB1884; assay type: functional
Staphylococcus aureus [21] = assay: Antimicrobial activity against rifampin-sensitive Staphylococcus aureus CB190 harboring rpoB E473 mutant gene by broth microdilution method; assay type: functional; summary of the method: as §1
Staphylococcus aureus [22] = assay: Antimicrobial activity against rifampin-sensitive Staphylococcus aureus CB190 harboring rpoB D471Y mutant gene by broth microdilution method; assay type: functional; summary of the method: as §1
Staphylococcus aureus [23] = assay: Antimicrobial activity against rifampin-sensitive Staphylococcus aureus CB190 harboring rpoB D471G mutant gene by broth microdilution method; assay type: functional; summary of the method: as §1
Staphylococcus aureus [24] = assay: Inhibition of DNA synthesis in rifamycin-resistant Staphylococcus aureus CB370 harboring rpoB H481Y mutant gene assessed as decrease in [methyl-3H]thymidine incorporation at 2 ug/ml; assay type: functional, organism-based
Summary of the method: (§2)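 Macromolecular synthesis time course in S. aureus, measuring incorporation of [methyl-3H]thymidine (DNA), [5,6-3H]uridine (RNA) or [2,3-3H]D-alanine (cell wall). At each time point, incorporation is expressed as percent of the DMSO-treated control culture. Incorporation at time zero is set to 100%.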

Staphylococcus aureus [25] = assay: Inhibition of RNA synthesis in quinolone-resistant Staphylococcus aureus CB814 harboring gyrA S84L and parC S80F mutant genes assessed as [5,6-3H]uridine incorporation at 2 ug/ml; assay type: functional, organism-based; summary of the method: as §2
Staphylococcus aureus [26] = assay: Antimicrobial activity against rifampin-sensitive Staphylococcus aureus CB190 harboring rpo BH481D mutant gene by broth microdilution method; assay type: functional; summary of the method: as §1
Staphylococcus aureus [27] = assay: Antimicrobial activity against rifampin-sensitive Staphylococcus aureus CB190 harboring rpoB H481N mutant gene by broth microdilution method; assay type: functional; summary of the method: as §1
Staphylococcus aureus [28] = assay: Inhibition of cell wall synthesis in quinolone-resistant Staphylococcus aureus CB814 harboring gyrA S84L and parC S80F mutant genes assessed as [2,3-3H]D-alanine incorporation at 2 ug/ml; assay type: functional, organism-based; summary of the method: as §2
Staphylococcus aureus [29] = assay: Antimicrobial activity against rifampin-sensitive Staphylococcus aureus CB190 harboring rpoB N474K mutant gene by broth microdilution method; assay type: functional; summary of the method: as §1
Staphylococcus aureus [30] = assay: Inhibition of cell wall synthesis in Staphylococcus aureus CB190 assessed as decrease in [2,3-3H]D-alanine incorporation at 2 ug/ml; assay type: functional, organism-based
Staphylococcus aureus [31] = assay: Antimicrobial activity against rifampin-sensitive Staphylococcus aureus CB190 harboring rpoB Q468L mutant gene by broth microdilution method; assay type: functional; summary of the method: as §1
Staphylococcus aureus [32] = assay: Inhibition of protein synthesis in Staphylococcus aureus CB190 assessed as decrease in L-[3,4,5-3H]leucine incorporation at 2 ug/ml; assay type: functional, organism-based
Staphylococcus aureus [33] = assay: Antimicrobial activity against rifampin-sensitive Staphylococcus aureus CB190 by broth microdilution method; assay type: functional; summary of the method: as §1
Staphylococcus aureus [34] = assay: Antimicrobial activity against rifampin-sensitive Staphylococcus aureus CB190 harboring rpoB H481Y mutant gene by broth microdilution method; assay type: functional; summary of the method: as §1
Staphylococcus aureus [35] = assay: Antimicrobial activity against rifampin-sensitive Staphylococcus aureus CB190 harboring rpoB H472 mutant gene by broth microdilution method; assay type: functional; summary of the method: as §1
Staphylococcus aureus [36] = assay: Antimicrobial activity against rifampin-sensitive Staphylococcus aureus CB190 harboring rpoB A477V mutant gene by broth microdilution method; assay type: functional; summary of the method: as §1
Staphylococcus aureus [37] = assay: Inhibition of DNA synthesis in Staphylococcus aureus CB190 assessed as decrease in [methyl-3H]thymidine incorporation at 2 ug/ml; assay type: functional, organism-based
Staphylococcus aureus [38] = assay: Antimicrobial activity against rifampin-sensitive Staphylococcus aureus CB190 harboring rpoB Q468K mutant gene by broth microdilution method; assay type: functional; summary of the method: as §1
Staphylococcus aureus [39] = assay: Antimicrobial activity against Staphylococcus aureus CB1887 harboring rpoB R484H, L520 deficient gyrA, […], R236 duplicated parC and parC H103Y mutant genes selected after ABT-719 exposure for 20 days; assay type: functional; conditions: CB1887, 480 h
Staphylococcus aureus [40] = assay: Inhibition of RNA synthesis in Staphylococcus aureus CB190 assessed as decrease in [5,6-3H]uridine incorporation at 2 ug/ml; assay type: functional, organism-based
Staphylococcus aureus [41] = assay: Inhibition of DNA synthesis in quinolone-resistant Staphylococcus aureus CB814 harboring gyrA S84L and parC S80F mutant genes assessed as [methyl-3H]thymidine incorporation at 2 ug/ml; assay type: functional, organism-based; summary of the method: as §2
Staphylococcus aureus [42] = assay: Inhibition of protein synthesis in quinolone-resistant Staphylococcus aureus CB814 harboring gyrA S84L and parC S80F mutant genes assessed as L-[3,4,5-3H]leucine incorporation at 2 ug/ml; assay type: functional, organism-based
Summary of the method: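 Time-course radiolabel incorporation in S. aureus cultures with test agent. Precursors: [methyl-3H]thymidine (DNA), [5,6-3H]uridine (RNA), L-[3,4,5-3H]leucine (protein), [2,3-3H]D-alanine (cell wall). At each time point, incorporation with agent is expressed relative to the DMSO-treated control culture as percent incorporation. Time-zero incorporation is set to 100%.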

`Cc1c(N2CC[C@@H](N)C2)c(F)cn2c(=O)c(C(=O)O)cc(C3CC3)c12` gave an MIC (Staphylococcus aureus [1]) of 0.015 µg/mL (≈ 0.0434 µM), an MIC (Staphylococcus aureus [2]) of 0.03 µg/mL (≈ 0.0869 µM) and a CC50 [3] of 900 nM. It also gave a CC50 (Staphylococcus aureus [4]) of 60 nM, a CC50 (Staphylococcus aureus [5]) of 1100 nM and an MIC (Staphylococcus aureus [6]) of 0.03 µg/mL (≈ 0.0869 µM). For the same compound, the MIC (Staphylococcus aureus [7]) was 0.25 µg/mL (≈ 0.724 µM), the MIC (Staphylococcus aureus [8]) was 0.5 µg/mL (≈ 1.45 µM) and the MIC (Staphylococcus aureus [9]) was 0.03 µg/mL (≈ 0.0869 µM). It also gave an MIC (Staphylococcus aureus [10]) of 0.015 µg/mL (≈ 0.0434 µM), an MIC (Staphylococcus aureus [11]) of 0.03 µg/mL (≈ 0.0869 µM) and a CC50 (Staphylococcus aureus [12]) of 90 nM.

With `CCBr` [BROMOETHANE] the MIC (Staphylococcus aureus [13]) was 4 µg/mL (≈ 36.7 µM), the MIC (Staphylococcus aureus [14]) was 4 µg/mL (≈ 36.7 µM) and the MIC (Staphylococcus aureus [15]) was 4 µg/mL (≈ 36.7 µM). The MIC (Staphylococcus aureus [16]) was 4 µg/mL (≈ 36.7 µM), the MIC (Staphylococcus aureus [17]) was 4 µg/mL (≈ 36.7 µM) and the MIC (Staphylococcus aureus [18]) was 4 µg/mL (≈ 36.7 µM). It also gave an MIC (Staphylococcus aureus [19]) of 4 µg/mL (≈ 36.7 µM) and an MIC (Staphylococcus aureus [20]) of 2 µg/mL (≈ 18.4 µM).

With `O=C(O)c1cn(C2CC2)c2cc(N3CCNCC3)c(F)cc2c1=O` [CIPROFLOXACIN] the MIC (Staphylococcus aureus [1]) was 0.25 µg/mL (≈ 0.754 µM), the MIC (Staphylococcus aureus [13]) was 64 µg/mL (≈ 193 µM) and the MIC (Staphylococcus aureus [2]) was 2 µg/mL (≈ 6.04 µM). It also gave an MIC (Staphylococcus aureus [21]) of 0.25 µg/mL (≈ 0.754 µM), an MIC (Staphylococcus aureus [22]) of 0.5 µg/mL (≈ 1.51 µM) and a CC50 [3] of over 150000 nM. For the same compound, the MIC (Staphylococcus aureus [14]) was 0.25 µg/mL (≈ 0.754 µM), the MIC (Staphylococcus aureus [23]) was 0.25 µg/mL (≈ 0.754 µM) and the Activity (Staphylococcus aureus [24]) was “Active”. For the same compound, the CC50 (Staphylococcus aureus [4]) was 400 nM, the MIC (Staphylococcus aureus [15]) was 2 µg/mL (≈ 6.04 µM) and the Activity (Staphylococcus aureus [25]) was “inactive”. It also gave an MIC (Staphylococcus aureus [26]) of 0.25 µg/mL (≈ 0.754 µM), a CC50 (Staphylococcus aureus [5]) of 31000 nM and an MIC (Staphylococcus aureus [6]) of 0.25 µg/mL (≈ 0.754 µM). For the same compound, the MIC (Staphylococcus aureus [27]) was 0.25 µg/mL (≈ 0.754 µM), the Activity (Staphylococcus aureus [28]) was “inactive” and the MIC (Staphylococcus aureus [29]) was 0.25 µg/mL (≈ 0.754 µM). The Activity (Staphylococcus aureus [30]) was “Active”, the MIC (Staphylococcus aureus [31]) was 0.25 µg/mL (≈ 0.754 µM) and the Activity (Staphylococcus aureus [32]) was “Active”. The MIC (Staphylococcus aureus [33]) was 0.25 µg/mL (≈ 0.754 µM), the MIC (Staphylococcus aureus [17]) was 64 µg/mL (≈ 193 µM) and the MIC (Staphylococcus aureus [34]) was 0.25 µg/mL (≈ 0.754 µM). For the same compound, the MIC (Staphylococcus aureus [18]) was 64 µg/mL (≈ 193 µM), the MIC (Staphylococcus aureus [35]) was 0.25 µg/mL (≈ 0.754 µM) and the MIC (Staphylococcus aureus [36]) was 0.25 µg/mL (≈ 0.754 µM). For the same compound, the Activity (Staphylococcus aureus [37]) was “Active”, the MIC (Staphylococcus aureus [20]) was 8 µg/mL (≈ 24.1 µM) and the MIC (Staphylococcus aureus [9]) was 0.25 µg/mL (≈ 0.754 µM). The MIC (Staphylococcus aureus [38]) was 0.25 µg/mL (≈ 0.754 µM), the MIC (Staphylococcus aureus [39]) was 64 µg/mL (≈ 193 µM) and the MIC (Staphylococcus aureus [10]) was 0.25 µg/mL (≈ 0.754 µM). The Activity (Staphylococcus aureus [40]) was “Active”, the Activity (Staphylococcus aureus [41]) was “inactive” and the MIC (Staphylococcus aureus [11]) was 2 µg/mL (≈ 6.04 µM). For the same compound, the Activity (Staphylococcus aureus [42]) was “inactive” and the CC50 (Staphylococcus aureus [12]) was 4600 nM.
